Assay results gathered from unrelated publications.
Each line is one published result; the experiments were not run side by side.
Target: Tyrosine-protein kinase receptor UFO (AXL, Homo sapiens, UniProt P30530)
Tested at: 1 µM
One construct used (P30530 26-894): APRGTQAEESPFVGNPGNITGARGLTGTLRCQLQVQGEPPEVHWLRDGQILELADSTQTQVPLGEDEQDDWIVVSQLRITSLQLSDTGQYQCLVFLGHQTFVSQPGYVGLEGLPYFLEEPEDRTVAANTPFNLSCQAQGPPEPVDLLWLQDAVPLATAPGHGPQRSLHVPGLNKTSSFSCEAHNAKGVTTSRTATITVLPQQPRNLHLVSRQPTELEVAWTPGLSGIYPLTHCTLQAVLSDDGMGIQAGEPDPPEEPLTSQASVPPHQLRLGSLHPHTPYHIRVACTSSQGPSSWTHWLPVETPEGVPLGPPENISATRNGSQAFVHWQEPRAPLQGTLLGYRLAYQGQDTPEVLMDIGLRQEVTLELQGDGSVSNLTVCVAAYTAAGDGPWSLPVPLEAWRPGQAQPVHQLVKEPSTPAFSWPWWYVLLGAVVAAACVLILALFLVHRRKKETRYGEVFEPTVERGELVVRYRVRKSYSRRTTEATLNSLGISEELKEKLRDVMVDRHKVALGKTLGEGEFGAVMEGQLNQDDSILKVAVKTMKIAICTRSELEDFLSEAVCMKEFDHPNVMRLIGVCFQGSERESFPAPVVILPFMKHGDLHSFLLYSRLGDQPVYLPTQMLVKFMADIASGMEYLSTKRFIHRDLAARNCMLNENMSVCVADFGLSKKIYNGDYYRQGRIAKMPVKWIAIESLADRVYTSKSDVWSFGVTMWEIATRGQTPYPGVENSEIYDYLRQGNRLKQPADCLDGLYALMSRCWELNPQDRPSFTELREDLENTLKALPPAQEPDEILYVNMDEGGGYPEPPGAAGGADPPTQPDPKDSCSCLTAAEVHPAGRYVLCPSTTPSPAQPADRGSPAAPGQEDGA

The remaining binding of CN1CCN(C(=O)c2ccc(NC(=O)Nc3ccc(N(C)c4ccnc(Nc5ccc(CS(C)(=O)=O)cc5)n4)cc3)cc2)CC1 is reported as 9.7% (binding, competition with immobilised ligand).
With C#Cc1cnc(Nc2ccnc(CO)c2)nc1Nc1ccccc1S(C)(=O)=NC#N (centres unmarked) the remaining activity was 26.1% (enzyme activity, inhibitor).
For C=CC(=O)N1CCC([C@@H]2CCNc3c(C(N)=O)c(-c4ccc(Oc5ccccc5)cc4)nn32)CC1, the inhibition was 0% (enzyme activity, inhibitor).
C[C@H]1CC[C@H](n2c3cnccc3c3cnc(Nc4ccc5c(n4)CCN(C(=O)CO)C5)nc32)CC1 gave a remaining binding of 81% (binding, competition with immobilised ligand).
C[C@]1(O)CCCN(c2nc(Nc3ccc(S(=O)(=O)N[C@H]4CC[C@H](CN5CCN(c6ccc(C7CCC(=O)NC7=O)cc6F)CC5)CC4)cc3Cl)ncc2C(F)(F)F)C1 (some centres unmarked) gave a remaining binding of 98% (binding, competition with immobilised ligand).
With C=CC(=O)N1CCC[C@@H](n2nc(-c3ccc(Oc4ccccc4)cc3)c3c(N)ncnc32)C1 the inhibition was 34% (enzyme activity, inhibitor).
Cc1cc(S(=O)(=O)N[C@H]2CC[C@H](CN3CCN(c4ccc(C5CCC(=O)NC5=O)cc4F)CC3)CC2)ccc1Nc1ncc(C(F)(F)F)c(N2CCC[C@](C)(O)C2)n1 (some centres unmarked) has a remaining binding of 56% (binding, competition with immobilised ligand).
C#Cc1cnc(Nc2ccc(CO)nc2)nc1Nc1ccccc1S(C)(=O)=NC#N (centres unmarked) has a remaining activity of 27.6% (enzyme activity, inhibitor).
